Laboratory results as given in ChEMBL document CHEMBL1155436, “Phantasmidine: an epibatidine congener from the ecuadorian poison frog Epipedobates anthonyi” (J Nat Prod, 2010).
Active and inactive are the calls of the source. No cut-off for these calls is given here.

Columns and labels:
[1] = Selectivity of beta4 nAChR over beta2 nAChR
[2] = target: T1, Neuronal acetylcholine receptor; alpha3/beta4 (Homo sapiens) (UniProt P30926+P32297); test: Agonist activity at human alpha3beta4 nAChR in human IMR32 cells assessed as membrane depolarization after 1 hr by HPLC based fluorescence assay; type: functional, cell-based; details: IMR-32
Procedure, shortened: (§1)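 Membrane potential dye assay in native SH-SY5Y, IMR-32 or TE-671 cells. Cells grown near confluence on poly-D-lysine plates in DMEM with 10% FBS, washed in HBSS/20 mM HEPES pH 7.4, then loaded with dye 1 h in dark at room temperature. Ex 530/em 565 nm. Sequence: 15 s basal, HPLC fraction 105 s, 300 µM nicotine (added solution), 160 mM KCl (added solution). Response = basal-subtracted peak ÷ KCl maximum.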

[3] = target: T1, Neuronal acetylcholine receptor; alpha3/beta4 (Homo sapiens); test: Agonist activity at human alpha3beta4 nAChR in human SH-SY5Y cells assessed as membrane depolarization after 1 hr by HPLC based fluorescence assay; type: functional, cell-based; procedure, shortened: as §1
[4] = target: T2, Neuronal acetylcholine receptor; alpha3/beta4 (Rattus norvegicus) (UniProt P04757+P12392); test: Agonist activity at rat alpha3beta4 nAChR expressed in HEK cells assessed as membrane depolarization after 1 hr by HPLC based fluorescence assay; type: functional, cell-based; details: HEK293
Procedure, shortened: (§2)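 Membrane potential assay in G418-selected KXR3β4R2, KXR4β4R1 or KXR4β2R2 lines on poly-D-lysine plates (DMEM, 10% FBS, near confluence). Cells washed in HBSS/HEPES pH 7.4 and loaded with no-wash dye 1 h dark at room temperature. Fractions reconstituted in HBSS/HEPES, added after 15 s basal, read 105 s. Nicotine (300 µM added solution) and KCl (160 mM) follow. Peak response normalised to KCl maximum after basal subtraction.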

[5] = target: T2, Neuronal acetylcholine receptor; alpha3/beta4 (Rattus norvegicus); test: Agonist activity at rat alpha3beta4 nAChR expressed in HEK cells assessed as elevation of intracellular calcium after 1 hr by HPLC based fluorescence assay; type: functional, cell-based; details: HEK293
[6] = target: Neuronal acetylcholine receptor; alpha4/beta2 (Rattus norvegicus) (UniProt P09483+P12390); test: Agonist activity at rat alpha4beta2 nAChR expressed in HEK cells assessed as membrane depolarization after 1 hr by HPLC based fluorescence assay; type: functional, cell-based; details: HEK293; procedure, shortened: as §2
[7] = target: Neuronal acetylcholine receptor; alpha4/beta2 (Homo sapiens) (UniProt P17787+P43681); test: Agonist activity at human alpha4beta2 nAChR expressed in human K177 cells assessed as membrane depolarization after 1 hr by HPLC based fluorescence assay; type: functional, cell-based
[8] = target: Neuronal acetylcholine receptor; alpha4/beta4 (Rattus norvegicus) (UniProt P09483+P12392); test: Agonist activity at rat alpha4beta4 nAChR expressed in HEK cells assessed as membrane depolarization after 1 hr by HPLC based fluorescence assay; type: functional, cell-based; details: HEK293; procedure, shortened: as §2
[9] = target: Acetylcholine receptor; alpha1/beta1/delta/gamma (Homo sapiens) (UniProt P02708+P07510+P11230+Q07001); test: Agonist activity at human alpha-1-beta-1-gamma-delta nAChR expressed in human TE671 cells assessed as membrane depolarization after 1 hr by HPLC based fluorescence assay; type: functional, cell-based; details: TE-671; procedure, shortened: as §1

SMILES | fold change (FC) [1] | Activity [2] | Activity [3] | Activity [4] | Activity [5] | further results
O=C1NC[C@@]2(CN3CCC2CC3)O1 | > 20 |  |  |  |  | 
Clc1ccc(C2CC3CCC2N3)cn1 (stereo not given) |  | Active | Active | Active | Active | 
Clc1ccc(C2=CCC[C@@H]3CC[C@H]2N3)cn1 | 3 |  |  |  |  | 
Clc1ccc2c(n1)O[C@@]13CC[C@@H]1NC[C@@H]23 |  | Active | Active | Active | Active | Activity [6]: inactive; Activity [7]: inactive; Activity [8]: Active; Activity [9]: inactive
c1cncc([C@H]2C[C@@H]3CC[C@H]2N3)c1 | 3 |  |  |  |  | 
